Test [1] concerns the target Glutamate receptor ionotropic, kainate 1 (Homo sapiens) (UniProt P39086). Put plainly: Inhibitory effect on glutamate-induced calcium influx at homomeric human GLUK5 receptor expressed in HEK293 cells. The test is classed as functional, cell-based. Put shortly:
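HEK293 cells stably expressing human GLUK5(Q), calcium fluorescence assay (FLIPR) in presence of concanavalin A. Antagonist added alone first, then with 100 µM glutamate. Curves fitted with slope fixed at 1; Kb from IC50 via Cheng-Prusoff using glutamate EC50 determined in same plate.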

Test [2] can be described thus: Inhibitory effect on glutamate-induced calcium influx at homomeric human GLUK5/GLUK2 receptor clone expressed in HEK293 cells. The test is classed as functional. The procedure, abridged:
(§1)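 HEK293 lines stably coexpressing human GLUK5 with GLUK2 or GLUK6 (GLUK5(R)/GLUK6(Q)), FLIPR calcium assay with concanavalin A present. Antagonist given alone at first addition, then with 100 µM glutamate at second. Curves fit with slope 1, top/bottom fixed at 100%/0%. Kb = IC50/(1+[Glu]/EC50 Glu), glutamate EC50 from curves on same plate.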

Test [3] has as its target T1, Glutamate receptor ionotropic, AMPA (Rattus norvegicus, UniProt P19490+P19491+P19492+P19493). Briefly: (§2) Antagonist activity on AMPA receptor expressed on rat motoneurons by its ability to reduce the fast component dorsal root evoked ventral root potential (fDR-VRP). Type of test: functional.
Test [4] deals with Glutamate receptor ionotropic, kainate 1 (Rattus norvegicus, UniProt P22756). Briefly: Antagonism on GLUK5 containing kainate induced depolarization of isolated neonatal rat dorsal root C-fibers. Type of test: functional.
For test [5], the target named is Glutamate receptor ionotropic, kainate 2 (Rattus norvegicus, UniProt P42260). Briefly: (§3) Displacement of [3H]kainate from rat GLUK6 receptor expressed in HEK293 cells. The test is classed as cell-based.
Test [6] in a line: Inhibitory effect on glutamate-induced calcium influx at homomeric human GLUK5/GLUK6 receptor clone expressed in HEK293 cells. Type of test: functional. The procedure, abridged:
as §1

The target in test [7] is T1, Glutamate receptor ionotropic, AMPA. Briefly: Displacement of [3H](S)-5-fluorowillardiine from AMPA receptor in rat brain membrane. The test is classed as cell membranes. (In general: Loss of bound radioactivity is the signal in a displacement assay; it reports binding, not function.)
Test [8] addresses Glutamate receptor ionotropic, kainate (Rattus norvegicus). Briefly: Displacement of [3H]SYM2081 from kainate receptor in rat brain membrane.
Test [9] concerns the target Glutamate receptor ionotropic, AMPA (Rattus norvegicus, UniProt P19491+P19492+P19493+P19490). Described as §2. The test is classed as functional.
Test [10] deals with Glutamate receptor ionotropic, kainate 1 (Rattus norvegicus) (UniProt P22756). Put plainly: Percentage depression of GLUK5 containing kainate induced depolarization on isolated neonatal rat dorsal root C-fibers at 200 uM. The test is classed as functional.
In test [11] the target is Glutamate receptor ionotropic, kainate 2 (Rattus norvegicus) (UniProt P42260). The test is described as §3. The test is classed as cell-based.
Chain of Glutamate receptor ionotropic, kainate 2 (Rattus norvegicus) (P42260 whole entry): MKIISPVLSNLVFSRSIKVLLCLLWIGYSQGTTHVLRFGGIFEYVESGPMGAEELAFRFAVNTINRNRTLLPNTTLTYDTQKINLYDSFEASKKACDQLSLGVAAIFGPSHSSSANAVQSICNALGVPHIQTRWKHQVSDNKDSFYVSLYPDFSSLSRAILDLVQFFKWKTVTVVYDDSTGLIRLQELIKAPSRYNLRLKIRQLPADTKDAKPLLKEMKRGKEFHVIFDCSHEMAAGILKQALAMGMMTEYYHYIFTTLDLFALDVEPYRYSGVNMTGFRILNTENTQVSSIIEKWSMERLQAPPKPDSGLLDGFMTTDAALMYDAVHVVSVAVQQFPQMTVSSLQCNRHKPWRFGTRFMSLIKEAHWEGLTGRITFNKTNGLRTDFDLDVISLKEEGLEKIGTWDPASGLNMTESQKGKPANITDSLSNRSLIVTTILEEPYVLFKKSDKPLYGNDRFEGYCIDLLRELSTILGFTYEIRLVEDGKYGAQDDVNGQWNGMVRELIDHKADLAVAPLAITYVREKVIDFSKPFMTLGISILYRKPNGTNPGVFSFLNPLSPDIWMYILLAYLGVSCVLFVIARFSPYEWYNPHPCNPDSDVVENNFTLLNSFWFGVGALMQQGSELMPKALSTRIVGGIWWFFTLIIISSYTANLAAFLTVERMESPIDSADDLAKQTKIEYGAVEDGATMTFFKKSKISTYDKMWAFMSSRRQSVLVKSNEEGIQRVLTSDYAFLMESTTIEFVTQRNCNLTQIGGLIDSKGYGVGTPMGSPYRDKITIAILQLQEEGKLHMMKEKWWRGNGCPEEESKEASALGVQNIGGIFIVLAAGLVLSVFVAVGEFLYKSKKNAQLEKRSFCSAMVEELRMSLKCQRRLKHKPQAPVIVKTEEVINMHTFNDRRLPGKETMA

Chain of Glutamate receptor ionotropic, kainate 2 (P42260 whole entry): as above
Chain of Glutamate receptor ionotropic, kainate 1 (P22756 whole entry): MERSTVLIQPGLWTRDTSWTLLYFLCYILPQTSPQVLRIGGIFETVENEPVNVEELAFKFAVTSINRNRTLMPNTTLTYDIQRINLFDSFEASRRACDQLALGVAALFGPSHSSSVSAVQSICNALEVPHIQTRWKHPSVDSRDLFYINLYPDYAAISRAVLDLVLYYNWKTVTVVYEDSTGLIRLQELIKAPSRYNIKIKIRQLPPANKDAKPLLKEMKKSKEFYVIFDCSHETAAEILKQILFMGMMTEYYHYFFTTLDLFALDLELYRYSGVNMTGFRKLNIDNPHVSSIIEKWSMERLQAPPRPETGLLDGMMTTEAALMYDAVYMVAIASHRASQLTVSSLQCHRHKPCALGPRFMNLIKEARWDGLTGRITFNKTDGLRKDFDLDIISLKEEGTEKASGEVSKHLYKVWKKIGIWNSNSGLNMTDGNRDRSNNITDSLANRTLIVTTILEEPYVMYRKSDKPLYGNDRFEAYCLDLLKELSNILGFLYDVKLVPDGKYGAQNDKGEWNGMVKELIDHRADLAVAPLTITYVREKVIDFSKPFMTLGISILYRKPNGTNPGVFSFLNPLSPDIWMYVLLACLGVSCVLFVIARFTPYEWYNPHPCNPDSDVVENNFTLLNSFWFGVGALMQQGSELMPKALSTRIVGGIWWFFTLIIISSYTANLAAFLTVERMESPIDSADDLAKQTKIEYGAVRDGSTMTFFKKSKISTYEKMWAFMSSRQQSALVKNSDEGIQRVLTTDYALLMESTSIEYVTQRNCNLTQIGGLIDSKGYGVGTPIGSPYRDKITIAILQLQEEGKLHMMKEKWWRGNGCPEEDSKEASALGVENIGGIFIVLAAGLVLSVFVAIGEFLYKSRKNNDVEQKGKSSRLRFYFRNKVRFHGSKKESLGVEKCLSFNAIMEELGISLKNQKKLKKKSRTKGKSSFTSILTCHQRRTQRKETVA
Chain of Glutamate receptor ionotropic, kainate 1 (Rattus norvegicus) (P22756 whole entry): as above
Chain of Glutamate receptor ionotropic, kainate 1 (Homo sapiens) (P39086 whole entry): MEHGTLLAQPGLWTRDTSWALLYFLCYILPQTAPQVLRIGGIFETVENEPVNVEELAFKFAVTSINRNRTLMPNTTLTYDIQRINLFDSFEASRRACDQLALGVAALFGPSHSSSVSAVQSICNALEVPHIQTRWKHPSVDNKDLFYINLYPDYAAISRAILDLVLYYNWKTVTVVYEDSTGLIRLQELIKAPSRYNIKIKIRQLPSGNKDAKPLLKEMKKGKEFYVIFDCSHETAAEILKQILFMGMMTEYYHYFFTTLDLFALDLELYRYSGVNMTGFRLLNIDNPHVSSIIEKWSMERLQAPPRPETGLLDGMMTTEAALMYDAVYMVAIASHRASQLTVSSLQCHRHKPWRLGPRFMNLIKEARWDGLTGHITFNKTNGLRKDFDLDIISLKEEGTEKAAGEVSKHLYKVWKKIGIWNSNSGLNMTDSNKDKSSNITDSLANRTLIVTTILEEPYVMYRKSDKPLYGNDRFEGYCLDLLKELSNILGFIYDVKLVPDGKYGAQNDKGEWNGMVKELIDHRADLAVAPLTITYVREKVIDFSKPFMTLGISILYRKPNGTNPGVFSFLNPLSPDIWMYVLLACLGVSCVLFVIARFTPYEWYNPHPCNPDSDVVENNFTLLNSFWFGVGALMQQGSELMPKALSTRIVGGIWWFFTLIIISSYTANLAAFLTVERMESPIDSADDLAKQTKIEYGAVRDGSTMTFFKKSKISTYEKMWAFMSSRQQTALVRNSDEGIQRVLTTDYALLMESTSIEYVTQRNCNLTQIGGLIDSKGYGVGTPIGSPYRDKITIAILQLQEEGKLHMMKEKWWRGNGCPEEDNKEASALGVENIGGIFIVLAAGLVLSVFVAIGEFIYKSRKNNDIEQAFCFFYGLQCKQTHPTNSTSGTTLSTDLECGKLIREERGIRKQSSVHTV

`NC(Cn1ccc(=O)n(Cc2ccccc2C(=O)O)c1=O)C(=O)O` (racemic): the Kb in [1] is 0.6 µM; in [2] it was 1 µM; in [6], 0.8 µM. Also, in test [3], inhibition was half-maximal at 97.6 µM (IC50). Moreover, the Kd in test [4] amounted to 1.09 µM. Moreover, the Ki in test [5] was greater than 1000 µM.

Molecule `N[C@@H](Cn1ccc(=O)n(Cc2cccc(C(=O)O)c2)c1=O)C(=O)O` registered a Kd in test [4] of 49.1 µM. The same molecule yielded a Ki in [5] greater than 1000 µM.

On to `N[C@H](Cn1ccc(=O)n(Cc2ccccc2C(=O)O)c1=O)C(=O)O`, for which the IC50 in test [3] is greater than 100 µM. In test [4], the dissociation constant (Kd) is greater than 100 µM. This molecule also came in with a Ki in test [5] greater than 1000 µM.

The molecule `N[C@@H](Cn1ccc(=O)n(Cc2ccccc2C(=O)O)c1=O)C(=O)O` registered an IC50 in test [3] of 106 µM. For the same molecule, the Kd in test [4] worked out at 0.402 µM. Further, the Ki in test [5] was greater than 1000 µM.

`N[C@@H](Cn1ccc(=O)n(CCCC(=O)O)c1=O)C(=O)O`: the midpoint of inhibition in test [3], the IC50, lay at 136 µM. The molecule also showed a Kd in [4] of 60.5 µM. The Ki is 17.8 µM in test [7], greater than 1000 µM in test [5] and 96.2 µM in test [8].

Regarding `N[C@@H](Cn1cc(I)c(=O)n(Cc2ccccc2C(=O)O)c1=O)C(=O)O`, in test [3], half-maximal inhibition (IC50) required 74.1 µM. Also, the affinity in test [4], expressed as Kd, was 0.209 µM. The Ki in test [5] is greater than 100 µM.

For the molecule `N[C@@H](Cn1ccc(=O)n(CC(=O)O)c1=O)C(=O)O`, the IC50 in [3] worked out at 287 µM. The affinity in [7] corresponds to a Ki of 195 µM.

In test [4], `N#Cc1cc2c(cc1[N+](=O)[O-])=NC(=O)C(=O)N=2` came in with a Kd of 1.66 µM. In test [5], this molecule had a Ki of 1.05 µM.

Turning to `N[C@@H](Cn1c(=O)ccn(CC(=O)O)c1=O)C(=O)O`, the Ki is greater than 1000 µM in test [7], greater than 100 µM in test [5] and greater than 500 µM in [8].

With `N[C@@H](Cn1ccc(=O)n(Cc2ccc(C(=O)O)cc2)c1=O)C(=O)O`, in [4], the affinity, expressed as Kd, was 9.25 µM. Moreover, the Ki in test [5] was greater than 100 µM.

`N[C@@H](Cn1cc(I)c(=O)n(CCC(=O)O)c1=O)C(=O)O` displayed an IC50 in test [3] of 13.7 µM. The same molecule had a Kd in [4] of 8.17 µM. The Ki in test [7] was 5 µM; in test [5], greater than 100 µM; in test [8], 52.7 µM.

In the case of `Cn1c(=O)ccn(C[C@H](N)C(=O)O)c1=O`, the IC50 entry in test [9] is recorded as “Agonist”. For the same molecule, in test [5], the Ki was greater than 100 µM.

`N[C@@H](Cn1cc([N+](=O)[O-])c(=O)n(CCC(=O)O)c1=O)C(=O)O` displayed an IC50 in test [3] of 79.9 µM. In test [5], the Ki was greater than 100 µM.

For the molecule `N[C@@H](CNC(=O)NCc1cccc(C(=O)O)c1)C(=O)O`, in test [3], the IC50 is greater than 1000 µM.

Molecule `N[C@@H](Cn1ccc(=O)n(CCC(=O)O)c1=O)C(=O)O` showed a Kd in test [4] of 73.1 µM. In test [5], the Ki was greater than 100 µM.

In turn, `N[C@H](Cn1ccc(=O)n(CCCC(=O)O)c1=O)C(=O)O` gave an Activity in test [10] of 22.8%. Also, the Ki was 149 µM in test [7] and greater than 500 µM in test [8].

`C=C(C)[C@H]1CN[C@H](C(=O)O)[C@H]1CC(=O)O` had a Bmax in test [11] of 1.53 pmol/mg.

In [10], `N[C@H](Cn1ccc(=O)n(CCC(=O)O)c1=O)C(=O)O` came in with an Activity of 13.2%. This molecule showed a Ki in test [5] greater than 100 µM.

For orientation: IC50 means the concentration that inhibits the measured activity by half. As a reminder, the Kd is the constant that tells how readily two partners part at equilibrium. Low readings indicate higher affinity, high ones lower affinity. Broadly, the Ki is a measure of affinity in units of concentration, obtained from inhibition or displacement. Read a high Ki as a looser hold on the target.

Values taken from ChEMBL document CHEMBL1141230, “Synthesis and pharmacology of willardiine derivatives acting as antagonists of kainate receptors” (J Med Chem, 2005).
